# Measured values collected from several papers.
# CA12: Carbonic anhydrase 12 (CA12, Homo sapiens, UniProt O43570)
# SLC6A3: Sodium-dependent dopamine transporter (SLC6A3, Homo sapiens, UniProt Q01959)
SMILES,target,observed,action,technique,pH,notes,Ki [nM]
O=C(Nc1ccc2c(c1)C=CCP(=O)(O)O2)c1ccc(I)cc1,CA12,enzyme activity,inhibitor,stopped-flow,,,57.5
Cc1cc(=O)oc2cc(OCCCC[Se]C#N)ccc12,CA12,enzyme activity,inhibitor,stopped-flow,,,51.6
COC(=O)[C@H]1[C@@H](c2ccc(Cl)c(Cl)c2)C[C@@H]2CC[C@H]1N2CCCOCc1ccc2cc3ccccc3cc2c1,SLC6A3,ligand displacement,,radioligand,pH 7.4,cell membranes,204
CCCCC1CNC2CCc3ccc(OC)cc3C12 (racemic),SLC6A3,ligand displacement,,radioligand,,,> 10000
Cc1c(Cl)c(=O)oc2cc(OCCCC[Se]C#N)ccc12,CA12,enzyme activity,inhibitor,stopped-flow,,,71.6
CCOP1(=O)CC=Cc2cc(N)ccc2O1 (stereo not drawn),CA12,enzyme activity,inhibitor,stopped-flow,,,16.6
COC(=O)[C@H]1[C@@H](c2ccc(Cl)cc2)C[C@@H]2CC[C@H]1N2CCCCCCCCCc1c2ccccc2cc2ccccc12,SLC6A3,ligand displacement,,radioligand,pH 7.4,,24
COc1cc2c(cc1OC)CN(CCc1ccc(NC(=O)c3cccc4c(=O)c5cccc(OC)c5[nH]c34)cc1)CC2,"D(3) dopamine receptor (DRD3, Homo sapiens, UniProt P35462)",cell-free assay,,,,,77
COc1ccc(NC(=O)Nc2ccc3c(c2)C=CCP(=O)(O)O3)cc1,CA12,enzyme activity,inhibitor,stopped-flow,,,> 10000
